This is an account of results in ChEMBL document CHEMBL1255513, “Synthesis and biological evaluation of indomethacin analogs possessing a N-difluoromethyl-1,2-dihydropyrid-2-one ring system: a search for novel cyclooxygenase and lipoxygenase inhibitors” (Bioorg Med Chem Lett, 2010).

The target in assay [1] is T1, Prostaglandin G/H synthase 1 (Ovis aries, UniProt P05979).
T1 sequence (P05979 whole entry): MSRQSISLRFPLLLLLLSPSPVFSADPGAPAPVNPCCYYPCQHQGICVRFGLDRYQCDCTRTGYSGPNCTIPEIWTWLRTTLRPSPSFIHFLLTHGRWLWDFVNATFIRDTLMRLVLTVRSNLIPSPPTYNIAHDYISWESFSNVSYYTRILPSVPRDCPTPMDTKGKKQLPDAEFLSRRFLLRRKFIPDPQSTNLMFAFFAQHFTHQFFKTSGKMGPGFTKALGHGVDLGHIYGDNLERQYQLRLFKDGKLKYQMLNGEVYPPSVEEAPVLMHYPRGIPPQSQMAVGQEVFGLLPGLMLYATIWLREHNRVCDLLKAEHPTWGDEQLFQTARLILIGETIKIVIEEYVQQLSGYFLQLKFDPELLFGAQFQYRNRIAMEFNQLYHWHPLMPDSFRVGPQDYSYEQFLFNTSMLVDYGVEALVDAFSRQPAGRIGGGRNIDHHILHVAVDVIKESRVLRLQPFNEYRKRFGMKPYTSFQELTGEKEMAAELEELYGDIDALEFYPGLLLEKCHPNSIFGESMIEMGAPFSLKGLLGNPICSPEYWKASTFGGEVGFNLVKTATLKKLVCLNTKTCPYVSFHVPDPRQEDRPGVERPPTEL
Kind of assay: Inhibition of ovine COX1 by enzyme immunoassay. A digest of the protocol:
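COX inhibition was measured by enzyme immunoassay kit. IC50 is the mean of two determinations, with deviation from the mean below 10%.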

Assay [2] deals with T2, Prostaglandin G/H synthase 2 (Homo sapiens, UniProt P35354).
T2 sequence (P35354 whole entry): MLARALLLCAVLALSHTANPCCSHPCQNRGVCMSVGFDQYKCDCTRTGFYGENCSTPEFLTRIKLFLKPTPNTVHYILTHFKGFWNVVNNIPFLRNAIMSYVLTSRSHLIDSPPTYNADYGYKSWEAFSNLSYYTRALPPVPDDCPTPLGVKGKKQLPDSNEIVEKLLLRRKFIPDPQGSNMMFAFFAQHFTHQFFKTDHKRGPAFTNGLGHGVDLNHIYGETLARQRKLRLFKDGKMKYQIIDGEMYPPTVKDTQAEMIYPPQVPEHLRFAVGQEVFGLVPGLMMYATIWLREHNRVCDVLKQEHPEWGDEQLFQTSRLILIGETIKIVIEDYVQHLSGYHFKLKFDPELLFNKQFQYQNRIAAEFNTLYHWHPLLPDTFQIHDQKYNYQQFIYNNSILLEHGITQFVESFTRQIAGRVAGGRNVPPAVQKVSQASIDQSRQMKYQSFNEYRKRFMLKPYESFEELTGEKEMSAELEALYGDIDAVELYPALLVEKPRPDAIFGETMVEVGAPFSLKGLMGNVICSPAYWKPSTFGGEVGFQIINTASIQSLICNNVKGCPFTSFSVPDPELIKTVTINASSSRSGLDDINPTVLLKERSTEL
Kind of assay: Inhibition of human recombinant COX2 by enzyme immunoassay.

The nature of assay [3]: Inhibition of potato 5-lipoxygenase by enzyme immunoassay. Details: species or system Solanum tuberosum.
Assay [4] concerns Rattus norvegicus. Kind of assay: Antiinflammatory activity in rat assessed as inhibition of carrageenan-induced rat paw edema at 100 mg/kg, po after 3 hrs. Type of assay: functional. A digest of the protocol:
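Carrageenan-induced rat paw edema; test compound given orally at 100 mg/kg. Result is % inhibition of inflammation at 3 h after dosing. Protocol was approved by the University of Alberta Health Sciences Animal Welfare Committee.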
For orientation: In the carrageenan paw model, swelling and tenderness develop within hours.

Assay [5] deals with Rattus norvegicus. Kind of assay: Antiinflammatory activity in rat assessed as inhibition of carrageenan-induced rat paw edema at 4.2 mg/kg, po after 3 hrs. Format: functional. In a few lines: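 Carrageenan-induced foot paw edema in rats, with the agent given orally. Read-out is % inhibition of inflammation, measured 3 h after the oral dose. Animal work followed protocols approved by the University of Alberta Health Sciences Animal Welfare Committee.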

The source made the active and inactive calls. The calls are words filed in the database; no cut-off is given here.

For `COc1ccc2c(c1)c(CC(=O)O)c(C)n2Cc1ccc(=O)n(C(F)F)c1`, the IC50 in assay [1], in assay [2] and in assay [3] was greater than 100 µM each time. For the same compound, in assay [4], the inhibition in vivo at 100 mg/kg came to 16%.

In assay [3], `CC(Cc1ccc(O)c(O)c1)C(C)Cc1ccc(O)c(O)c1` (centres undefined) [NORDIHYDROGUAIARETIC ACID] displayed an IC50 of 13 µM.

With `COc1ccc2c(c1)c(CC(=O)O)c(C)n2C(=O)c1ccn(C(F)F)c(=O)c1`, the IC50 in assay [1], in assay [2] and in assay [3] was greater than 100 µM in each case. Besides, in assay [4], the inhibition in vivo at 100 mg/kg worked out at 25.5%.

With `COc1ccc2c(c1)c(CC(=O)O)c(C)n2C(=O)c1ccc(Cl)cc1` [INDOMETHACIN], the inhibition in vivo at 4.2 mg/kg in assay [5] is 50%.

For the compound `COc1ccc2c(c1)c(CC(=O)O)c(C)n2Cc1ccn(C(F)F)c(=O)c1`, the IC50 in assay [1] was greater than 100 µM; in assay [2] it was 31 µM; in assay [3], greater than 100 µM. The inhibition result in assay [4] was “inactive”.

As usually defined, the IC50 is the point on the concentration scale where inhibition reaches its midpoint. Broadly, the inhibition in vivo is the relative decrease from the control value, in per cent.
